pIC50: −log10 of the molar value. Values belong to the molecule of their own block, whether it stands above or below them. Calls of active or inactive are those of the source. The calls are words filed in the database; no cut-off is given here.
Columns and labels:
[1] = Cytotoxicity against Sprague-Dawley rat alveolar macrophages assessed as cell viability at 0.4 mM after 3 hrs by trypan blue exclusion assay; assay type: cell-based, Macrophage; conditions: read-out: Activity
Summary of the method: (§1)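 Alveolar macrophages from normal rats (10⁶ per well) were kept in serum-free DMEM with compound for 3 h. They were then stained with 0.4% trypan blue, and unstained viable cells were counted.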

[2] = Ratio of IC50 for polyamine uptake in CHO-MG cells to IC50 for polyamine transporter expressed in CHO cells
[3] = Inhibition of polyamine transporter expressed in CHO cells; assay type: cell-based
Pneumocystis carinii [4] = experiment: Antimicrobial activity against Pneumocystis carinii infected in Sprague-Dawley rat assessed as increase of host survival time at 0.5 mg/kg, intranasally every 2 days 28 days after infection; assay type: functional
Summary of the method: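 Female Sprague-Dawley rats (~120 g) were immunosuppressed with dexamethasone 1.8 mg/liter in drinking water. One week later they were inoculated transtracheally with 7.5 × 10⁶ trophic forms, with weekly intramuscular penicillin. From infection day 28, rats received 50 μl of a 1 mM solution intranasally every 2 days (7–8 rats/group), alongside untreated infected and uninfected controls. Survival was followed to day 84 and compared by Kaplan-Meier/log-rank.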

[5] = Cytotoxicity against Sprague-Dawley rat alveolar macrophages assessed as cell viability at 2 mM after 3 hrs by trypan blue exclusion assay; assay type: cell-based, Macrophage; conditions: for Activity: macrophage, 3 h, 2000 µM; summary of the method: as §1
CHO-MG = experiment: Inhibition of polyamine uptake in CHO-MG cells; assay type: functional, cell-based; conditions: Cricetulus griseus
Pneumocystis carinii [6] = experiment: Antimicrobial activity against Pneumocystis carinii infected in Sprague-Dawley rat assessed as reduction of inflammatory cell infiltration at 0.5 mg/kg, intranasally every 2 days 28 days after infection for 21 days; assay type: functional, organism-based; design: dose 0.5 mg/kg
Summary of the method: (§2)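 Female Sprague-Dawley rats (~120 g) were immunosuppressed with dexamethasone at 1.8 mg/liter in drinking water. After 1 week they received a transtracheal inoculum of 7.5 × 10⁶ trophic forms, plus penicillin i.m. weekly. From infection day 28, they were given 50 μl of a 1 mM solution intranasally every 2 days. After 21 days, lungs were fixed in 4% paraformaldehyde, and paraffin sections were H&E-stained and examined by light microscopy. Inflammation was graded 0–5.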

Pneumocystis carinii [7] = experiment: Antimicrobial activity against Pneumocystis carinii infected in Sprague-Dawley rat assessed as effect on alveolar structure at 0.5 mg/kg, intranasally every 2 days 28 days after infection for 21 days; assay type: functional, organism-based; design: dose 0.5 mg/kg; summary of the method: as §2
Pneumocystis carinii [8] = experiment: Antimicrobial activity against Pneumocystis carinii infected in Sprague-Dawley rat assessed as effect on foamy exudates in alveoli at 0.5 mg/kg, intranasally every 2 days 28 days after infection for 21 days; assay type: functional, organism-based; design: dose 0.5 mg/kg; summary of the method: as §2
Pneumocystis carinii [9] = experiment: Antimicrobial activity against Pneumocystis carinii infected in Sprague-Dawley rat assessed as reduction of organism burden in lungs at 0.5 mg/kg, intranasally every 2 days 28 days after infection for 21 days; assay type: functional, organism-based; design: dose 0.5 mg/kg
Summary of the method: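 The dexamethasone-immunosuppressed, P. carinii-infected female Sprague-Dawley rats were dosed intranasally with 50 μl of a 1 mM solution every 2 days from infection day 28, for 21 days. Cysts were counted in paraffin lung sections stained with modified Grocott's methenamine silver, and burden was graded on a 0–4 scale.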

Pneumocystis carinii [10] = experiment: Antimicrobial activity against Pneumocystis carinii infected in Sprague-Dawley rat assessed as reduction of number of apoptotic alveolar macrophages at 0.5 mg/kg, intranasally every 2 days 28 days after infection for 21 days; assay type: functional
Summary of the method: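 Lung sections came from infected, dexamethasone-treated rats given 50 μl of 1 mM intranasally every 2 days for 21 days from day 28. Sections were digested with proteinase K (20 μg/ml, room temperature, 10 min), then TdT/fluorescein-12-dUTP labelled (37°C, 1 h) and DAPI-mounted. Apoptotic macrophage percentage was taken as TUNEL+/DAPI+ cells over 10 random 100× fields per slide.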

Pneumocystis carinii [11] = experiment: Antimicrobial activity against Pneumocystis carinii infected in Sprague-Dawley rat assessed as increase of open alveolar space at 0.5 mg/kg, intranasally every 2 days 28 days after infection for 21 days; assay type: functional, organism-based; design: dose 0.5 mg/kg; summary of the method: as §2
Pneumocystis carinii [12] = experiment: Antimicrobial activity against Pneumocystis carinii infected in Sprague-Dawley rat assessed as reduction of alveolar septum thickness at 0.5 mg/kg, intranasally every 2 days 28 days after infection for 21 days; assay type: functional, organism-based; design: dose 0.5 mg/kg; summary of the method: as §2
Pneumocystis carinii [13] = experiment: Antimicrobial activity against Pneumocystis carinii infected in Sprague-Dawley rat assessed as reduction of inflammation at 0.5 mg/kg, intranasally every 2 days 28 days after infection for 21 days; assay type: functional, organism-based; design: dose 0.5 mg/kg; summary of the method: as §2
Pneumocystis carinii [14] = experiment: Antimicrobial activity against Pneumocystis carinii infected in Sprague-Dawley rat assessed as reduction of foamy exudates in alveoli at 0.5 mg/kg, intranasally every 2 days 28 days after infection for 21 days; assay type: functional, organism-based; design: dose 0.5 mg/kg; summary of the method: as §2

SMILES: Cl.Cl.NCCCCNCc1c2ccccc2cc2ccccc12
viability at 3 h, 400 µM [1]: < 16%
Ratio IC50 [2]: 1
pIC50 [3]: 5.11

SMILES: Cl.NCCCCNCCCCNCc1ccc(CNCCCCNCCCCN)cc1
Survival (Pneumocystis carinii [4]): 84 days
Activity [5]: Non-toxic
Ratio IC50 [2]: 677
pIC50 [3]: 7.13
pIC50 (CHO-MG): 4.30
Activity (Pneumocystis carinii [6]): Active
Activity (Pneumocystis carinii [7]): inactive
Activity (Pneumocystis carinii [8]): inactive
Activity (Pneumocystis carinii [9]): Active
Activity (Pneumocystis carinii [10]): inactive

SMILES: Cl.NCCCCNCCCCNCc1c2ccccc2c(CNCCCCNCCCCN)c2ccccc12
Survival (Pneumocystis carinii [4]): 84 days
Activity [5]: Non-toxic
Ratio IC50 [2]: >2222
pIC50 [3]: 7.35
pIC50 (CHO-MG): < 4.00
Activity (Pneumocystis carinii [11]): Active
Activity (Pneumocystis carinii [12]): Active
Activity (Pneumocystis carinii [13]): Active
Activity (Pneumocystis carinii [14]): Active
Activity (Pneumocystis carinii [9]): Active
Activity (Pneumocystis carinii [10]): 80%

Second part, led by results:

pIC50 [3]: 6.35
SMILES: NCCCCNCCCCNCc1c2ccccc2cc2ccccc12
viability at 3 h, 400 µM [1]: < 16%

pIC50 [3]: 4.97
SMILES: NCCCCNCCCCNCCCCNCc1c2ccccc2cc2ccccc12
viability at 3 h, 2000 µM ([5]; Sprague-Dawley, alveolar macrophages, read-out: Activity): 42%
viability at 3 h, 400 µM [1]: 88%
pIC50 (CHO-MG): 4.48
